A selection: hits, their analogues and other compounds. The true share with any hit is near 3.8%.
HSP90 inh = HSP90 inhibitors, primary screen, cell lysate, luminescence. inhibition, % at 5.6 µM. 290,000 tested, 0.91% active. Heat shock protein HSP 90 (rabbit reticulocyte lysate; luciferase refolding). Rabbit reticulocyte lysate, luciferase refolding luminescence, 3 h;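 active = inhibition above the screen-wide mean plus 3 SD, computed separately per campaign, cut at about 16% in these data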;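 note: inhibitors lower the luminescence because luciferase stays unfolded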
HSF1 activator = HSF-1 activators, primary screen, NIH3T3-HGL cells, MG132 stress, luminescence, single point | NIH3T3-HGL HSF-1 luciferase reporter, 8 h; 100% = twice DMSO control signal | activation, % at 9 µM | 300,000 tested, 1.7% active | AID 504408, 2011;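 active = mean replicate activation of at least 50% with a set share of replicates each reaching 50%; inconclusive = only one of those two conditions met; inactive = mean below 50% and too few replicates reaching it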
NS3 helicase inh = inhibitors of HCV NS3 helicase, primary screen, biochemical, Cy5 molecular beacon fluorescence; Hepatitis C virus NS3 helicase; NS3 helicase DNA unwinding; inhibition, % at 10.9 µM; 290,000 tested, 0.56% active; AID 1800, 2009;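 active = inhibition above the mean of all tested compounds plus 3 SD, set per campaign, cut at about 35% in these data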
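Assay system – hepatitis C virus NS3 helicase domain fragment enzyme · Buffer or medium – MOPS pH 6.5, MgCl2, DTT, Tween20, BSA · Reagent – Cy5/quencher beacon DNA duplex and ATP to start · Compound – single 10.9 µM dose · Timing – 1 h at 25 °C · Technique – Cy5 beacon fluorescence read at start and 1 h · Measure – % inhibition of unwinding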
HSF1 inh = HSF1 inhibitors in luciferase reporter cells, primary screen, cell-based, NIH3T3, luminescence. NIH3T3-HGL HSE-luciferase, MG132-induced, luminescence 8 h; stronger effect = lower value. activity change, negative = inhibition, % at 7.5 µM (by protocol). 300,000 tested, 0.77% active. AID 2098, 2009;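 active = more than half of replicate wells show activity change below -50%, luminescence cut by over half; inconclusive = some wells, but at most half, below -50%; inactive = no replicate well below -50%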;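 note: luciferase reports HSF-1 transcriptional activity via heat shock element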
Hep lipid drop = inhibitors of hepatocyte lipid droplet formation, primary screen, imaging, high-throughput imaging, BODIPY stain. AML12 mouse hepatocytes, oleate lipid droplets. inhibition, % at 6.5 µM. 240,000 tested, 0.4% active;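 active = lipid droplet intensity inhibited by at least 50%, with more than 500 cells counted; inconclusive = wells with under 300 cells, treated as cytotoxic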
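Assay system: AML12 mouse liver cells | Compound dosing: One dose, 6.5 µM compound | Read-out basis: Droplet intensity reduction, % inhibition | Measured by: Fluorescence imaging, 20x objective, two fields per well | Schedule: Overnight treatment with compound plus oleate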
Of the large screens only hits and unclear results are named; the others gave an inactive call.

COc1cccc(NC(=O)CSc2nc3c(sc4ccccc43)c(=O)n2CCCN2CCCC2)c1	none
O=C(Cc1ccccc1)Nc1cc(Cl)ccc1Sc1ccccc1	HSF1 activator 58
CC1CCN(C(=O)CSCC(=O)Nc2nc(-c3cccs3)cs2)CC1	none
COc1ccc(/C=N/Nc2nc3ccccc3[nH]2)cc1OC	HSF1 activator 369
CC(=O)N[C@@H](Cc1c[nH]c2ccccc12)C(=O)NCc1ccccc1	HSF1 activator 65
CCOC(=O)C(=Cc1ccc(F)cc1)C(=O)OCC	HSF1 activator 126 (no result: Hep lipid drop)
Cc1c(/C=N/NC(=O)c2cccs2)c2ccccc2n1Cc1ccccc1Cl	none
CC(/C=N/NC(=O)NC1CCCCC1)=C\c1ccccc1	none
COc1ccc(-n2c(C)cc(/C=C3\C(=O)NN(c4ccccc4)C3=O)c2C)cc1	none
Brc1c(CSc2nc3ccccc3s2)nc2ncccn12	HSF1 activator 66
COc1ccc2nc(Nc3ccccc3)sc2c1	HSF1 activator 68
O=C(O)c1cccc(N2C(=O)/C(=C/c3ccc([N+](=O)[O-])cc3)C=C2c2ccccc2)c1	HSF1 inh -72
Cc1ccc(C(=O)/C=C/N(C)C)o1	none
CNS(=O)(=O)c1cccc(C(=O)OCc2csc(-c3ccccc3)n2)c1	HSF1 activator 67.5
O=C(N/N=C/C(Br)=C\c1ccccc1)c1ccco1	HSF1 activator 108
COc1ccc(Cl)cc1NC(=O)c1ccco1	none
CSCCC(NC(=O)CCC(=O)OCC(=O)[C@@]1(O)CCC2[C@@H]3CCC4=CC(=O)C=C[C@]4(C)C3[C@@H](O)C[C@@]21C)C(=O)O (stereo partly drawn)	HSF1 inh -51.7
Clc1nc(-c2cccnc2)nc2scc(-c3ccccc3)c12	HSF1 activator 72
CCOc1ccccc1CN1CCN(Cc2cn(C)nc2-c2ccccc2)CC1CCO (stereo not drawn)	HSF1 activator 82
Cc1c(Cl)cccc1NC(=O)CSc1nc2c(c(=O)[nH]1)CCCC2	HSF1 activator 60
CCCC(CCC)C(=O)Nc1ccc2c(c1)N(C(=O)CCN1CCN(C)CC1)c1ccccc1CC2	HSF1 inh -63
CCN1CCN(C(=O)c2cc3cc(F)ccc3[nH]2)CC1	none (no result: Hep lipid drop)
Cc1ccc(NC(=O)c2cccnc2C(=O)O)nc1	none
C#CCSc1nnc(-c2cccc3ccccc23)o1	HSF1 activator 68.6 (no result: Hep lipid drop)
CC12CCC(C/C1=N\N=C1\NC(=O)/C(=C\c3ccc(Cl)cc3)S1)C2(C)C (stereo not drawn)	HSF1 inh -94
CNC(=O)c1ccsc1NC(=O)c1ccccc1	none (no result: HSP90 inh, NS3 helicase inh)
CN1CCN(c2ccc(NC(=O)c3ccc([N+](=O)[O-])o3)cc2Cl)CC1	HSF1 inh -78
COc1ccc(N(CC(=O)N/N=C/c2ccccc2F)S(=O)(=O)c2ccccc2)cc1	none
O=C(COC(=O)c1ccc(-c2nnc(-c3ccccc3)o2)cc1)c1ccccc1	HSF1 activator 50.9
COc1cc2nc(NC(=O)c3ccc(Cl)cc3)sc(=O)c2cc1OC	HSF1 activator 57
Cc1cccc(NC(=O)CN2C(=O)N/C(=C/c3cc(C)n(C(C)C)c3C)C2=O)c1	HSF1 inh -57
CCS(=O)(=O)c1ncc(Cl)c(C(=O)Nc2ccc(S(=O)(=O)N3CCC(C)CC3)cc2)n1	HSF1 inh -85
COc1ccc(N2C(=O)CSC23C(=O)N(CC(=O)NC2CCCC2)c2ccccc23)cc1 (stereo not drawn)	none
Cc1ccc(NC(=O)Nc2cccs2)cc1	none
Cc1cccc(C(=O)N2CCCC(c3nc(-c4ccc(C)o4)no3)C2)c1 (stereo not drawn)	HSF1 activator 61
COc1cc(OC)cc(C(=O)Nc2cc(C)nn2-c2ccccc2)c1	none
CCOc1ccccc1NC(=O)c1nc(S(=O)(=O)Cc2ccccc2)ncc1Cl	HSF1 inh -83
CCOC(=O)N1CCN(C(=O)/C=C/c2ccc(OC)cc2)CC1	none (no result: Hep lipid drop)
Cc1ccccc1OCC(=O)Nc1ccc([N+](=O)[O-])cc1	HSF1 inh -70
COc1cc(/C=C(/C(=O)c2cccs2)c2nc3ccccc3[nH]2)ccc1O	HSF1 activator 82 (no result: Hep lipid drop)
CCOC(=O)C1CCN(C(=O)C2CCN(S(=O)(=O)c3cccc4nsnc34)CC2)CC1	none
COc1ccc(C(=O)Nc2ccc3ccccc3c2)cc1OC	HSF1 activator 64
O=S(=O)(Nc1ccc(O)c2ccccc12)c1ccc(Br)cc1	none
CCOC(=O)CSc1ccc2ccccc2n1	none
COc1cccc(NC(=O)COC(=O)c2ccccc2SCC(=O)N2CCCC2)c1	none (no result: HSP90 inh, NS3 helicase inh, Hep lipid drop)
Cc1cccc(C(C)C)c1NC(=O)c1c(-c2ccccc2)noc1C	none
Cc1ccc(/C=C/C(=O)N2CCCC(C)C2)cc1 (stereo not drawn)	HSF1 activator 65
C=C1C(=O)O[C@@H]2C[C@@H](C)[C@@H]3C=CC(=O)[C@@]3(C)[C@@H](OC(C)=O)[C@H]12	HSF1 inh -86 (no result: HSP90 inh, NS3 helicase inh)
O=C(O)c1ccccc1C(=O)NCCc1ccc(Cl)cc1	none
S=C(NCc1ccco1)Nc1ccc(Br)cc1Cl	HSF1 activator 199
CCOc1ccc(S(=O)(=O)NCCC(=O)NCCc2ccc(OCC)c(OCC)c2)cc1	none (no result: HSP90 inh, NS3 helicase inh, Hep lipid drop)
Cc1cccc(CSc2nc3c(c(=O)[nH]2)CCCC3)c1	none
CC1(CC(=O)N/N=C/c2ccc(OCc3ccc(Cl)cc3Cl)cc2)OCCCO1	HSF1 activator 54 (no result: Hep lipid drop)
O=C(Sc1cccc2cccnc12)c1ccc(F)cc1	none (no result: HSF1 activator, HSF1 inh)
N#C/C(=C/c1ccc(N2CCOCC2)o1)c1ccc(Br)cc1	HSF1 activator 93.5 (no result: Hep lipid drop)
CC(C)[C@H](NC(=O)C1CCN(S(=O)(=O)c2ccccc2)CC1)C(=O)NCc1ccncc1	none
Cc1ccc(C(=O)N/C(=C\c2sccc2C)C(=O)NCc2ccncc2)cc1	none
CC(Oc1ccccc1)C(=O)N=Nc1c(O)[nH]c2ccc(Br)cc12 (stereo not drawn)	HSF1 activator 70
Nc1c(C(=O)Nc2ccc3c(c2)OCCO3)nnn1Cc1ccc(Br)cc1	HSF1 activator 56.3 (no result: HSP90 inh, NS3 helicase inh, Hep lipid drop)
CCC1COCCS(=O)(=O)N1Cc1ccccc1F (stereo not drawn)	none
O=C(CN(Cc1ccc(F)cc1)C(=O)CNS(=O)(=O)c1ccccc1)NCc1ccco1	none
CNC(=O)C(=O)NCCC1CCCCN1S(=O)(=O)c1cccs1 (stereo not drawn)	none (no result: HSP90 inh, NS3 helicase inh, Hep lipid drop)
COc1ccc(/C=C2\C(=O)N(c3nc(-c4ccc(Br)cc4)cs3)N=C2c2ccccc2)cc1	none (no result: HSF1 activator, HSF1 inh, Hep lipid drop)

Compound activity (PubChem BioAssay)
